Bioassay records: PubChem, Johns Hopkins Ion Channel Center
A selection: hits, their analogues and other compounds. The true share with any hit is near 3.5%.
RGS4 act – RGS4 potentiation or activation; B-score at 10 µM; HEK293 M3R/inducible RGS4, carbachol calcium flux Fluo4; active compounds read low; 310,000 tested, 0.92% active;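 active means B-score of the integrated calcium signal more than 4 SD below the library mean, with starting fluorescence not abnormally high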;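 further: negative B-score means reduced calcium response which marks RGS4 activation or potentiation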
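Material: M3R-expressing HEK293 line, RGS4 induced by doxycycline | Schedule: Overnight RGS4 induction, 30 min dye load 37 °C, 20 min compound RT | Measured by: Fluo4 fluorescence kinetic imaging of calcium | Read-out: Integrated calcium ratio converted to B score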
RGS4 block – human RGS4 inhibition; P49798; HEK293 M3R/RGS4 inducible, Fluo-4 calcium flux; active compounds read high; triggered by carbachol at its EC20; B-score at 10 µM; 310,000 tested, 0.45% active;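 active means B-score, a plate-corrected calcium signal, over three deviations above library mean, with baseline fluorescence within five deviations of library mean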;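 further: RGS4 expression induced by doxycycline in cells with stable M3 receptor; B-score is computed from the integrated fluorescence ratio over baseline after carbachol; higher B-score means a larger calcium signal and so more RGS4 inhibition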
Target sequence (P49798 whole entry, looked up): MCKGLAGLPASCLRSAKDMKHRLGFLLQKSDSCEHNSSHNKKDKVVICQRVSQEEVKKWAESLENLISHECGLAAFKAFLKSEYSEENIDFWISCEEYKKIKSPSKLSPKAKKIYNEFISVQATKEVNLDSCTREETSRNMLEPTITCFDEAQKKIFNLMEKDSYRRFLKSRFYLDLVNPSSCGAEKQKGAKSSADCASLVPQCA
MrgX1 agonist – human MrgX1 receptor agonism, primary screen; B-score at 10 µM; AID 588627; 310,000 tested, 0.44% active; MrgX1-HEK293 cells, Fluo-4 calcium fluorescence, agonist mode; active compounds read high; Q96LB2;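 active means calcium response B-score plate-corrected fluorescence ratio at least 3 library SD, with starting fluorescence B-score inside 5 SD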
Target sequence (Q96LB2 whole entry, looked up): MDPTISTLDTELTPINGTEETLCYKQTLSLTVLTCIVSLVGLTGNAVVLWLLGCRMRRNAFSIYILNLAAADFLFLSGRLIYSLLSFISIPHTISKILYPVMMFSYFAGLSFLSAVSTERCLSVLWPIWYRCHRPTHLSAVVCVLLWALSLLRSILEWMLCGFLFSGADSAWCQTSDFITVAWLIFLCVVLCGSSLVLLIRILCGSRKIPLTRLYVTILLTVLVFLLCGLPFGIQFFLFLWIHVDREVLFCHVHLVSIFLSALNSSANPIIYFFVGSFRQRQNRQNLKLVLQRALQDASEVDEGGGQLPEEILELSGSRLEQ
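System: HEK293 cells stably expressing human MrgX1 receptor; Dosing: test compound in the initial addition of three; Schedule: overnight plating, then 30 min 37 °C plus 30 min room-temperature dye loading; Detection: kinetic calcium dye fluorescence, Fluo-4 NW; Controls: per-plate positive and negative controls for Z′ factor.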
MrgX1 PAM – allosterically activates human MrgX1 receptor signaling; Q96LB2; MrgX1-HEK293, Fluo-4 calcium flux, FDSS; active compounds read high; B-score at 10 µM; 310,000 tested, 0.63% active; AID 588675;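 active means plate-corrected calcium response at least 3 library SD above typical, normal starting fluorescence, not activating the receptor alone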;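 further: compound read alongside a low EC10 to EC30 dose of BAM8-22 agonist; peak minus trough fluorescence over baseline measured at the second addition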
MrgX1 antagonist – blocks BAM8-22 activation of human MrgX1 receptor | Q96LB2 | MRGX1-HEK293 calcium flux, Fluo-4, BAM8-22 antagonism; active compounds read low | B-score at 10 µM | 310,000 tested, 1.3% active;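 active means calcium-response B-score plate-corrected more than 3 library SD below zero, starting fluorescence within 5 deviations, no agonist response on first addition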;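 further: peak minus trough fluorescence over baseline after final BAM8-22 challenge near maximal dose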
MrgX1 ag reconf – human MrgX1 agonism, re-confirmation screen. MrgX1-HEK293, Fluo-4 calcium fluorescence, FDSS. 600 tested, 78% active. activation, % at 10 µM. shares compounds with MrgX1 agonist;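 active means calcium signal rise, corrected for plate position, at least 3 library SD high, with starting brightness within 5 such deviations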
HEK293 Ca flux – MrgX1 antagonist counter-screen hit in parental HEK293 cells; shares compounds with MrgX1 antagonist; Fluo-4 calcium fluorescence, FDSS; fluorescence ratio F(max-min)/F0 at 10 µM; 4,000 tested, 2% active;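 active means duplicate-averaged calcium fluorescence ratio at least three times the standard deviation of buffer wells, a nonspecific response in parental cells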
HEK293 Ca counter – activity in parental HEK293 cells without MrgX1. shares compounds with MrgX1 antagonist. fluorescence ratio F(max-min)/F0 at 10 µM. parental HEK293 calcium flux, Fluo-4 fluorescence ratio; active compounds read high. 4,000 tested, 0.4% active;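 active means calcium fluorescence ratio, averaged over duplicates, at least 3 SD of the buffer-well ratio, meaning a nonspecific response in receptor-free cells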;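 further: untransfected parental HEK293 lacking MrgX1 used as counterscreen for MrgX1 allosteric activators; fluorescence change taken during the second addition on a kinetic imager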
HEK293 Ca cntr2 – activity in parental HEK293 cells lacking MrgX1 receptor | Fluo-4 calcium fluorescence (FDSS); active compounds read high | shares compounds with MrgX1 antagonist | fluorescence ratio F(max-min)/F0 at 10 µM | 4,000 tested, 8.7% active;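 active means calcium fluorescence ratio at least three times the spread of buffer wells, meaning a non-specific response in parental cells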
An asterisk follows results filed as active; i = inactive; . = not tested or not shown.

SMILES	RGS4 act	RGS4 block	MrgX1 agonist	MrgX1 PAM	MrgX1 antagonist	MrgX1 ag reconf	HEK293 Ca flux	HEK293 Ca counter	HEK293 Ca cntr2
Cc1oc(-c2ccccc2Cl)nc1CS(=O)CC(=O)NCc1ccccc1Cl (centres undefined)	i	i	i	i	i	.	.	.	.
O=C(OCc1csc(Nc2ccccc2)n1)c1ccc(Cl)cc1	i	i	i	i	i	.	.	.	.
COc1ccccc1-c1ccc(/C=C2\C=CC(=O)O2)o1	i	i	91*	i	i	i	0.2*	i	i
Cc1ccccc1OC(C)C(=O)N1CCN(c2ccccn2)CC1 (centres undefined)	i	i	i	i	i	.	.	.	.
CSc1nnc(C)c(/C=C/Nc2ccc(F)cc2)n1	i	i	30*	i	i	152%*	i	i	i
CC(C)c1ccc(C(CC(=O)O)NC(=O)c2cccs2)cc1 (centres undefined)	i	i	i	i	i	.	.	.	.
C/C(=N\NC(=O)c1cccc([N+](=O)[O-])c1)c1ccncc1	i	i	i	i	i	.	.	.	.
CCOC(=O)c1cnn2c(C)cc(-c3ccc(F)cc3)nc12	i	i	26*	i	i	i	i	i	i
CCCCCC1CCC(c2n[nH]c(=S)n2C)CC1 (centres undefined)	i	i	i	i	i	.	.	.	.
CCC1c2ccc(C)n2CCN1C(=O)Nc1cc(Cl)ccc1OC (centres undefined)	i	i	33*	i	i	i	i	i	i
C/C(=N\NC(=O)c1ccncc1)c1cc2ccccc2o1	i	i	i	i	i	.	.	.	.
O=c1onc(-c2ccc(Cl)cc2)n1Cc1ccc(F)cc1	i	i	i	i	i	.	.	.	.
Cc1cc(NC(=O)c2c(Cl)c(C)nn2C)no1	i	i	i	i	i	.	.	.	.
Cc1cccc(N2CC(C(=O)Nc3ccc4c(c3)OCCO4)CC2=O)c1C (centres undefined)	i	i	i	i	i	.	.	.	.
CC(C)Nc1nc2nonc2nc1Nc1ccccc1	i	i	29*	i	i	175%*	i	i	i
Cc1cc(-c2cccs2)n[nH]1	i	i	i	i	i	.	.	.	.
Cc1cc(C)cc(N/C(N)=N/c2nc(C)cc(C)n2)c1	i	i	33*	i	i	132%*	i	i	i
CCNc1nc(NC(C)C)nc(N(C#N)Cc2ccccc2)n1	i	i	42*	i	i	185%*	i	i	i
COc1ccccc1C(=O)NNC(=S)NC(=O)c1cc(OC)c(OC)c(OC)c1	i	i	101*	i	i	453%*	i	i	93*
Cc1ccc(C(=O)N/C(=C\c2ccccc2F)c2nc(=S)[nH][nH]2)cc1	i	i	i	i	i	.	.	.	.
Cc1ccccc1C(=O)NNC(=S)NC(=O)c1ccccc1	i	i	159*	i	i	756%*	i	i	146*
O=C(Oc1cccc2cccnc12)c1ccco1	i	i	i	i	i	.	.	.	.
Nc1nc2ccccc2n1Cc1ccc(Cl)c(Cl)c1	i	i	36*	i	i	164%*	i	i	i
COc1ccc2c(C)cc(SCC(=O)NCCN3C(=O)CSC3=O)nc2c1	i	i	i	i	i	.	.	.	.
Nc1nc(CCOc2ccc(F)cc2)cs1	i	i	.	.	.	.	.	.	.
SMILES	RGS4 act	RGS4 block	MrgX1 agonist	MrgX1 PAM	MrgX1 antagonist	MrgX1 ag reconf	HEK293 Ca flux	HEK293 Ca counter	HEK293 Ca cntr2
CCOC(=O)c1c(NC(=O)c2ccccc2C(=O)O)sc2c1CCCC2	i	i	34*	i	i	192%*	i	i	i
Cc1ccc(SCCNC(=O)c2ccc([N+](=O)[O-])c(C)c2)cc1	i	i	i	i	i	.	.	.	.
O=S(=O)(NCC1(N2CCOCC2)CCCCC1)c1ccc(Cl)cc1C(F)(F)F	i	i	88*	i	i	261%*	i	i	i
Cc1ccc(-c2nc3c(Cl)cc(Cl)cc3c(=O)n2O)cc1	i	i	105*	i	i	482%*	i	i	104*
O=C(NNC(=S)NCCc1ccccc1)c1ccc(Br)s1	i	i	i	i	i	.	.	.	.
CC(C)n1c(-c2ccc(N(C)C)cc2)nc2ccccc21	.	.	30*	i	i	162%*	i	i	i
CCCc1ccc(C(=O)NC(=O)c2ccccc2O)cc1	i	i	61*	i	i	187%*	i	i	64*
Cc1ccc(C)c2nc3sc(C(=O)N4CCOCC4)c(N)c3cc12	i	i	31*	i	i	284%*	i	i	82*
O=c1c2ccccc2nc(SCc2cccc(F)c2)n1C1CCCC1	i	i	29*	i	i	196%*	i	53*	i
Cc1cc(C)nc(/N=C(\N)Nc2ccc(C(C)C)cc2)n1	i	i	32*	i	i	119%*	i	i	i
NC(=O)N1c2ccccc2CC(=O)c2ccccc21	i	i	47*	i	i	251%*	i	i	52*
Cc1occc1C(=O)NNC(=S)NC(=O)COc1ccc(Cl)cc1Cl	-9.1*	i	71*	i	i	193%*	i	i	i
CCc1ccc(-c2csc3ncn(Cc4ccc(C(=O)O)cc4)c(=O)c23)cc1	i	i	31*	i	i	149%*	i	i	i
COc1cc(NC(=O)c2oc3ccccc3c2C)ccc1NC(=O)c1ccco1	i	i	i	i	i	.	.	.	.
